Laboratory results taken from ChEMBL document CHEMBL3779767, “Identification of potent and selective MTH1 inhibitors” (Bioorg Med Chem Lett, 2016).
The source made the active and inactive calls. No cut-off for these calls is given here.

Tests used:
[1] = target: 3-phosphoinositide-dependent protein kinase 1 (Homo sapiens) (UniProt O15530); experiment: Inhibition of partial length human PDPK1 expressed in bacterial system at 1 uM
How it was run: (§1)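 Single-concentration screen across a panel of 97 kinases, with the test compound at 1 uM.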

[2] = target: Dual specificity mitogen-activated protein kinase kinase 1 (Homo sapiens) (UniProt Q02750); experiment: Inhibition of partial length human MEK1 expressed in mammalian system at 1 uM
How it was run: (§2)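 Single-point screen within a 97-kinase profiling panel, with the test compound at 1 µM.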

[3] = target: Cyclin-dependent kinase 7 (Homo sapiens) (UniProt P50613); experiment: Inhibition of partial length human CDK7 expressed in mammalian system at 1 uM; how it was run: as §2
[4] = target: Cyclin-dependent kinase 9 (Homo sapiens) (UniProt P50750); experiment: Inhibition of partial length human CDK9 expressed in bacterial system at 1 uM; how it was run: as §2
[5] = target: Receptor tyrosine-protein kinase erbB-2 (Homo sapiens) (UniProt P04626); experiment: Inhibition of partial length human ERBB2 expressed in mammalian system at 1 uM
How it was run: (§3)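 Single-concentration screen at 1 µM test concentration, run as part of a commercial binding/activity profiling panel covering 97 kinases.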

HMEC = experiment: Cytotoxicity against human HMEC cells assessed as change in phenotypic response measured after prolonged treatment; assay type: cell-based
[6] = target: Tyrosine-protein kinase ZAP-70 (Homo sapiens) (UniProt P43403); experiment: Inhibition of partial length human ZAP70 expressed in mammalian system at 1 uM; how it was run: as §1
Sequence of Tyrosine-protein kinase ZAP-70 (Homo sapiens) (P43403 whole entry): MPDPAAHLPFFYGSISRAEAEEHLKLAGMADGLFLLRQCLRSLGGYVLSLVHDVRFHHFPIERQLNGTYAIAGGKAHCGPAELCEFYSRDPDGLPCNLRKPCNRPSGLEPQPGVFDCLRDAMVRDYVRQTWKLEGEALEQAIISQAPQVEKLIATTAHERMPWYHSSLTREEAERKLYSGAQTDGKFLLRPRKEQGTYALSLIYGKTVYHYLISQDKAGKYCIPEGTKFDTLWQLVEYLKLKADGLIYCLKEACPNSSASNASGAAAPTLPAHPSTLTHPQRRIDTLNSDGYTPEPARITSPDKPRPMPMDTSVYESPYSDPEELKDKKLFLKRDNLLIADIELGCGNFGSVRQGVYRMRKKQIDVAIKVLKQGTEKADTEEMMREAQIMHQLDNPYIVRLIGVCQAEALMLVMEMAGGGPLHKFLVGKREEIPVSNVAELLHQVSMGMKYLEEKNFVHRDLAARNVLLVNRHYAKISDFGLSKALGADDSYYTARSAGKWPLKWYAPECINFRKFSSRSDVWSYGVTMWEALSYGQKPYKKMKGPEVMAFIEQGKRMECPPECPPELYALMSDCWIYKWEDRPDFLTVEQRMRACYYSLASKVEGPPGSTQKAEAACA

[7] = target: RAC-alpha serine/threonine-protein kinase (Homo sapiens) (UniProt P31749); experiment: Inhibition of partial length human AKT1 expressed in bacterial system at 1 uM; how it was run: as §2
Sequence of RAC-alpha serine/threonine-protein kinase (Homo sapiens) (P31749 whole entry): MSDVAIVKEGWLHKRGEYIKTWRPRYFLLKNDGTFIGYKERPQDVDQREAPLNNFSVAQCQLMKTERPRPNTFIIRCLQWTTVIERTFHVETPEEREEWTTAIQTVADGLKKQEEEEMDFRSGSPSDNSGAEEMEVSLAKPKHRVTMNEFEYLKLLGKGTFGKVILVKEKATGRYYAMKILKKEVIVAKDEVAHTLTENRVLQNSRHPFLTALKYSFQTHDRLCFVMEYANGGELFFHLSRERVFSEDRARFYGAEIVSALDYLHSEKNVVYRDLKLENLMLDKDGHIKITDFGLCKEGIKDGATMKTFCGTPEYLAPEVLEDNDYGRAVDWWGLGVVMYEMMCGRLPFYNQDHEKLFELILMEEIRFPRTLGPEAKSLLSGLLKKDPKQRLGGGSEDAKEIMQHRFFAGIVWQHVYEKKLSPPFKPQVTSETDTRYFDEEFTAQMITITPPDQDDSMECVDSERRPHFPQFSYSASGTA

[8] = target: Dual specificity mitogen-activated protein kinase kinase 2 (Homo sapiens) (UniProt P36507); experiment: Inhibition of partial length human MEK2 expressed in mammalian system at 1 uM; how it was run: as §1
Sequence of Dual specificity mitogen-activated protein kinase kinase 2 (Homo sapiens) (P36507 whole entry): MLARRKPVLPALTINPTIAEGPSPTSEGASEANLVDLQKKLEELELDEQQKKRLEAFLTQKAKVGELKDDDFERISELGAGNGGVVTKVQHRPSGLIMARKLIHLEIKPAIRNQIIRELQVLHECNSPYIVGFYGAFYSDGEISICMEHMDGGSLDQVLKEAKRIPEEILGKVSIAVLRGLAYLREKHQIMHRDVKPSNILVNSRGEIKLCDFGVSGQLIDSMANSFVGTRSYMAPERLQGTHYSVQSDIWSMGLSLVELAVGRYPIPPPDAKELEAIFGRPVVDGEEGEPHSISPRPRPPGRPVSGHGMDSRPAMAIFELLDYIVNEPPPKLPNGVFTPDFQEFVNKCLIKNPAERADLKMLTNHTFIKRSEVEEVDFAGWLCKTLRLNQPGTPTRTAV

[9] = target: Mitogen-activated protein kinase 14 (Homo sapiens) (UniProt Q16539); experiment: Inhibition of partial length human p38alpha expressed in bacterial system at 1 uM; how it was run: as §1
[10] = target: Serine/threonine-protein kinase PLK1 (Homo sapiens) (UniProt P53350); experiment: Inhibition of partial length human PLK1 expressed in mammalian system at 1 uM; how it was run: as §1
[11] = target: Angiopoietin-1 receptor (Homo sapiens) (UniProt Q02763); experiment: Inhibition of partial length human TIE2 expressed in bacterial system at 1 uM; how it was run: as §1
[12] = test system: Serine/threonine-protein kinase B-raf (Homo sapiens), P15056 [V600E]; experiment: Inhibition of partial length human BRAF V600E mutant expressed in mammalian system at 1 uM; how it was run: as §2
[13] = target: Tyrosine-protein kinase BTK (Homo sapiens) (UniProt Q06187); experiment: Inhibition of partial length human BTK expressed in mammalian system at 1 uM; how it was run: as §2
[14] = target: Cyclin-dependent kinase 16 (Homo sapiens) (UniProt Q00536); experiment: Inhibition of partial length human PCTK1 expressed in mammalian system at 1 uM; how it was run: as §1
[15] = target: Mitogen-activated protein kinase 9 (Homo sapiens) (UniProt P45984); experiment: Inhibition of partial length human JNK2 expressed in mammalian system at 1 uM; how it was run: as §2
[16] = target: Phosphatidylinositol 4-phosphate 3-kinase C2 domain-containing subunit beta (Homo sapiens) (UniProt O00750); experiment: Inhibition of partial length human PIK3C2beta expressed in mammalian system at 1 uM; how it was run: as §1
[17] = Permeability across MDCK cells; assay type: ADME, cell-based, Canis lupus familiaris; details: dog, read-out: permeability
How it was run: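 Measured across a confluent MDCK cell monolayer; apparent permeability is reported together with the efflux ratio.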

[18] = Half life in human liver microsomes; assay type: ADME
How it was run: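 Incubated with human or mouse liver microsomes; the read-out was intrinsic clearance alongside half-life, given in hours.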

[19] = target: Mitogen-activated protein kinase 10 (Homo sapiens) (UniProt P53779); experiment: Inhibition of partial length human JNK3 expressed in mammalian system at 1 uM; how it was run: as §2
Sequence of Mitogen-activated protein kinase 10 (Homo sapiens) (P53779 whole entry): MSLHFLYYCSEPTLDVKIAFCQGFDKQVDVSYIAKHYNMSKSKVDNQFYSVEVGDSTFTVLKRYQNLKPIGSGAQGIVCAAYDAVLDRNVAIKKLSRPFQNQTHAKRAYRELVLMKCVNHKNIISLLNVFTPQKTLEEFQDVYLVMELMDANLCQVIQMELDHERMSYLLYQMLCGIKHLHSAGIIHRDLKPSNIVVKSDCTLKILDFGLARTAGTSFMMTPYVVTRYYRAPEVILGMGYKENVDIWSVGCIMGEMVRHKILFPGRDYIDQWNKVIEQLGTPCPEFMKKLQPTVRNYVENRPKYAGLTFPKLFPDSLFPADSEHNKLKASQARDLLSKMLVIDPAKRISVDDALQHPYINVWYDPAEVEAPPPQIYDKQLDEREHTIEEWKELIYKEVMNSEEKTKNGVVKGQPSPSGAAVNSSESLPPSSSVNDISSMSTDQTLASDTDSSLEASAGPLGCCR

[20] = target: Serine/threonine-protein kinase pim-1 (Homo sapiens) (UniProt P11309); experiment: Inhibition of partial length human PIM1 expressed in bacterial system at 1 uM; how it was run: as §1
[21] = test system: Mast/stem cell growth factor receptor Kit (Homo sapiens), P10721 [V559D,T670I]; experiment: Inhibition of partial length human KIT V559D/T670I double mutant expressed in bacterial system at 1 uM; how it was run: as §3
[22] = target: Dual specificity tyrosine-phosphorylation-regulated kinase 1B (Homo sapiens) (UniProt Q9Y463); experiment: Inhibition of partial length human DYRK1B expressed in bacterial system at 1 uM; how it was run: as §2
HeLa [23] = experiment: Antiproliferative activity against human HeLa cells assessed as change in phenotypic response up to 50 uM; assay type: functional, cell-based
[24] = target: Platelet-derived growth factor receptor alpha (Homo sapiens) (UniProt P16234); experiment: Inhibition of partial length human PDGFRalpha expressed in mammalian system at 1 uM; how it was run: as §1
[25] = target: Serine/threonine-protein kinase DCLK1 (Homo sapiens) (UniProt O15075); experiment: Inhibition of partial length human DCAMKL1 expressed in mammalian system at 1 uM; how it was run: as §2
HeLa [26] = experiment: Antiproliferative activity against human HeLa cells assessed as change in phenotypic response measured after prolonged treatment; assay type: functional, cell-based
[27] = target: Serine/threonine-protein kinase PLK4 (Homo sapiens) (UniProt O00444); experiment: Inhibition of partial length human PLK4 expressed in mammalian system at 1 uM; how it was run: as §1
Sequence of Serine/threonine-protein kinase PLK4 (Homo sapiens) (O00444 whole entry): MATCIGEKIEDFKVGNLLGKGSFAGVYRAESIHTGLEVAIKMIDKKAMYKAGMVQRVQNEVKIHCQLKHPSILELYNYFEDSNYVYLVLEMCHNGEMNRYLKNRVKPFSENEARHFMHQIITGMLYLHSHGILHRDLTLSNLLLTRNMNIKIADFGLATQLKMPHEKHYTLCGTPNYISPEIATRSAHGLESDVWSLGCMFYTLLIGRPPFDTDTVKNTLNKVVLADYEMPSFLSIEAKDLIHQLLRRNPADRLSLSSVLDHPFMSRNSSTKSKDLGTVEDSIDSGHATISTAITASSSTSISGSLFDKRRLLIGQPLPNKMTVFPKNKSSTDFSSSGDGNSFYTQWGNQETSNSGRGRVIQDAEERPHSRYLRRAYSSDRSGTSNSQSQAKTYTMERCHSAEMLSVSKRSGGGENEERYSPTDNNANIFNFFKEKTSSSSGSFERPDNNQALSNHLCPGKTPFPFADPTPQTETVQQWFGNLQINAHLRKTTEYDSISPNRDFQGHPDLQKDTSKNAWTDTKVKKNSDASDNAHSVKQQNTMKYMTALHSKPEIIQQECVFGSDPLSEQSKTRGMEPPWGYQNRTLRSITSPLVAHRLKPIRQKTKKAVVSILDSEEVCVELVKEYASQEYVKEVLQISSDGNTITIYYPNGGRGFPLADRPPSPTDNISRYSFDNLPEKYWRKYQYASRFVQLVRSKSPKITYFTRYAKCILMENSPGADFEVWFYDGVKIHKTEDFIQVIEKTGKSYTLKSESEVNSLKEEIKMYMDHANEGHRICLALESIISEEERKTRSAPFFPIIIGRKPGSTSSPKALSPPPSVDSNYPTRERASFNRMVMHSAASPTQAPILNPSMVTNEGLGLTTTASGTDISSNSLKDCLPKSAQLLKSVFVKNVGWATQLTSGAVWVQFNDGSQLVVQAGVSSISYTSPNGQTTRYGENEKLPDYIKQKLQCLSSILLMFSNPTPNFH

Liver microsome = experiment: Intrinsic clearance in human liver microsomes; assay type: ADME
[28] = target: Testis-specific serine/threonine-protein kinase 1 (Homo sapiens) (UniProt Q9BXA7); experiment: Inhibition of partial length human TSSK1B expressed in bacterial system at 1 uM; how it was run: as §1
Sequence of Testis-specific serine/threonine-protein kinase 1 (Homo sapiens) (Q9BXA7 whole entry, canonical isoform): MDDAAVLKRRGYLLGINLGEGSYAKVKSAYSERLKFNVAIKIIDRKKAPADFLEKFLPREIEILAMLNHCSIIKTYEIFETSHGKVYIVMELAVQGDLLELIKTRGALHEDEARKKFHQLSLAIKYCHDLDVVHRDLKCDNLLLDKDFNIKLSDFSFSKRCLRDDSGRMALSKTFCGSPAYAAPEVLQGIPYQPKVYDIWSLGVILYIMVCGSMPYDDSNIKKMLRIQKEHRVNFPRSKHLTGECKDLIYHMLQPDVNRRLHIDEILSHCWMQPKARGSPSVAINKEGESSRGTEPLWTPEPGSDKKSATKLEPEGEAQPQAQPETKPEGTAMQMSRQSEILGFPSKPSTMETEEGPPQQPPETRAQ

[29] = target: Casein kinase I isoform delta (Homo sapiens) (UniProt P48730); experiment: Inhibition of partial length human CSNK1D expressed in bacterial system at 1 uM; how it was run: as §2
Sequence of Casein kinase I isoform delta (Homo sapiens) (P48730 whole entry, looked up, canonical isoform): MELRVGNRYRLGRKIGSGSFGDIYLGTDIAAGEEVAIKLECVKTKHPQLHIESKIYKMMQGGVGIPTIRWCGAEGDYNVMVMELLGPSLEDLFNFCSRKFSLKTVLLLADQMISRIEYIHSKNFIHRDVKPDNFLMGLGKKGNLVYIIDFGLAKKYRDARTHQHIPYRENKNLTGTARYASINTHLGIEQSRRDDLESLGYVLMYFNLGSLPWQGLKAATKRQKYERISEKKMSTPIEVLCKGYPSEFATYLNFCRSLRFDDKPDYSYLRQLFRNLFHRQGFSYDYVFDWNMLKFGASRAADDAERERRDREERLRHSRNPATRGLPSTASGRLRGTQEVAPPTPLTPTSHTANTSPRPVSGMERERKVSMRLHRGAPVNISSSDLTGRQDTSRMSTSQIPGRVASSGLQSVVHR

[30] = target: MAP/microtubule affinity-regulating kinase 3 (Homo sapiens) (UniProt P27448); experiment: Inhibition of partial length human MARK3 expressed in bacterial system at 1 uM; how it was run: as §2
[31] = target: Tyrosine-protein kinase ABL1 (Homo sapiens) (UniProt P00519); experiment: Inhibition of partial length human ABL1 phosphorylation expressed in mammalian system at 1 uM; how it was run: as §2
Sequence of Tyrosine-protein kinase ABL1 (Homo sapiens) (P00519 whole entry): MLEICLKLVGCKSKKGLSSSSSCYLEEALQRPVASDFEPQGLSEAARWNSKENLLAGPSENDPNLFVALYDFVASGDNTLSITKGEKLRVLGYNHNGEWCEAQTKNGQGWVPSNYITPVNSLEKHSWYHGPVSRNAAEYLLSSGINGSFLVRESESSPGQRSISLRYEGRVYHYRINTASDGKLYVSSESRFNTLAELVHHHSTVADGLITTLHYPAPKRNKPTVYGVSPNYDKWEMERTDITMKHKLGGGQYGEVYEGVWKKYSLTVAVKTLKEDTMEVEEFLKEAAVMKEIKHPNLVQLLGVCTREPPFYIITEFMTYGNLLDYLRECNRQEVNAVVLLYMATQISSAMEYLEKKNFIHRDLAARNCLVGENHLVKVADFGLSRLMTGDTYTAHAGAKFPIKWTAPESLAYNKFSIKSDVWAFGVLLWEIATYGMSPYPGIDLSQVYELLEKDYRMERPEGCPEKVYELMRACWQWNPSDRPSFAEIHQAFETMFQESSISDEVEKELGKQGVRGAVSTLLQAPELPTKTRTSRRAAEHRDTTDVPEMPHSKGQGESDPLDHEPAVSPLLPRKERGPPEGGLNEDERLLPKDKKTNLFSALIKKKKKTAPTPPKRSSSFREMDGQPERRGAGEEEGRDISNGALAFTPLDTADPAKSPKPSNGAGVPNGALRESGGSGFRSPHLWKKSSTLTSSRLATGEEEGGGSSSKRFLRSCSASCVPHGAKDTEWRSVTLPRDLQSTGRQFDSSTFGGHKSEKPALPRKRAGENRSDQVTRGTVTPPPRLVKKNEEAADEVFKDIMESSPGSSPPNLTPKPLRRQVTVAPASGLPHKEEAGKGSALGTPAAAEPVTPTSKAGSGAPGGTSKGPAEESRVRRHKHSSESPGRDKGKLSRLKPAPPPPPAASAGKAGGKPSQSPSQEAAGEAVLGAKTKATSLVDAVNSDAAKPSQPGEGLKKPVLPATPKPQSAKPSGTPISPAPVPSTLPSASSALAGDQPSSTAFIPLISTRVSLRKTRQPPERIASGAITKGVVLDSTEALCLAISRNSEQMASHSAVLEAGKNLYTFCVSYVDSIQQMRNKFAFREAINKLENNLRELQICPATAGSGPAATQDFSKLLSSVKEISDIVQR

[32] = target: TGF-beta receptor type-1 (Homo sapiens) (UniProt P36897); experiment: Inhibition of partial length human TGFBR1 expressed in bacterial system at 1 uM; how it was run: as §1
[33] = target: High affinity nerve growth factor receptor (Homo sapiens) (UniProt P04629); experiment: Inhibition of partial length human TRKA expressed in mammalian system at 1 uM; how it was run: as §1
SW480 = experiment: Antiproliferative activity against human SW480 cells assessed as change in phenotypic response up to 50 uM; assay type: functional, cell-based
[34] = target: Ribosomal protein S6 kinase alpha-2 (Homo sapiens) (UniProt Q15349); experiment: Inhibition of N-terminal partial length human RSK2 kinase domain 1 expressed in mammalian system at 1 uM; how it was run: as §2
[35] = target: Serine/threonine-protein kinase RIO2 (Homo sapiens) (UniProt Q9BVS4); experiment: Inhibition of partial length human RIOK2 expressed in mammalian system at 1 uM; how it was run: as §1
[36] = Plasma protein binding in human; assay type: ADME, cell-free; details: read-out: PPB (converted)
U2OS = experiment: Antiproliferative activity against human U2OS cells assessed as change in phenotypic response measured after prolonged treatment; assay type: functional, cell-based

With `Cc1cnc(N)nc1OCC(C)(C)CO` the inhibition [1] was “inactive”, the inhibition [2] was “inactive” and the inhibition [3] was “inactive”. For the same compound, the inhibition [4] was “inactive”, the inhibition [5] was “inactive” and the Activity (HMEC) was “Non-toxic”. For the same compound, the inhibition [6] was “inactive”, the inhibition [7] was “inactive” and the inhibition [8] was “inactive”. The inhibition [9] was “inactive”, the inhibition [10] was “inactive” and the inhibition [11] was “inactive”. The inhibition [12] was “inactive”, the inhibition [13] was “inactive” and the inhibition [14] was “inactive”. For the same compound, the inhibition [15] was “inactive”, the inhibition [16] was “inactive” and the Papp [17] was 32 ×10⁻⁶ cm/s. For the same compound, the half-life [18] was 5.5 h, the inhibition [19] was “inactive” and the inhibition [20] was “inactive”. For the same compound, the inhibition [21] was “inactive”, the inhibition [22] was “inactive” and the Activity (HeLa [23]) was “inactive”. For the same compound, the inhibition [24] was “inactive”, the inhibition [25] was “inactive” and the Activity (HeLa [26]) was “inactive”. For the same compound, the inhibition [27] was “inactive”, the CLH (Liver microsome) was 7.5 µL/min/mg and the inhibition [28] was “inactive”. For the same compound, the inhibition [29] was “inactive”, the inhibition [30] was “inactive” and the inhibition [31] was “inactive”. For the same compound, the inhibition [32] was “inactive”, the inhibition [33] was “inactive” and the Activity (SW480) was “inactive”. The inhibition [34] was “inactive”, the inhibition [35] was “inactive” and the fraction unbound [36] was 0.46. The Activity (U2OS) was “inactive”.
